The list is not random: actives were taken first. Their share in the collection is about 3.3%.
sPLA2-III inh – Blocks human group III sPLA2 activity | inhibition, % at 12.2 µM | actives 0.56% (n = 370,000) | QFRET BODIPY PC-A2 liposome hydrolysis, fluorescence | Q9NZ20 | AID 743126;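 active means inhibition above mean plus 3 SD of compounds lying within the high and low control bounds, cut at about 19% in these data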
Target sequence (Q9NZ20 whole entry, looked up): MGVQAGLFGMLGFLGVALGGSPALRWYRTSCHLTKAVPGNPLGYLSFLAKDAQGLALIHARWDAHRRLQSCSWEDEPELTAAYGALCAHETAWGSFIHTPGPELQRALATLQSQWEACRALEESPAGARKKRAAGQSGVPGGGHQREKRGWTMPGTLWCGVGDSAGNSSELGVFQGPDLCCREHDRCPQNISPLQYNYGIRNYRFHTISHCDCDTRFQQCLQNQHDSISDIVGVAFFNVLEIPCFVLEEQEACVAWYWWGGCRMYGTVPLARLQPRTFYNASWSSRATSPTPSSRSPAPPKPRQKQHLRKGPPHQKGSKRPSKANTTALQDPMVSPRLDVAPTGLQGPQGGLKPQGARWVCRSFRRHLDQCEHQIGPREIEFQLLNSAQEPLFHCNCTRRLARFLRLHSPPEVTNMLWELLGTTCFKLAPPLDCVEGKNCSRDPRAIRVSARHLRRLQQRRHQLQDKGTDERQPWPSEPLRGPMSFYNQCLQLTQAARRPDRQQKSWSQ
M18AAP inhibitor – PfM18AAP enzyme inhibition; AID 1822; recombinant PfM18AAP, H-Glu-NHMec fluorogenic cleavage; actives 1.2% (n = 290,000); inhibition, % at 7.35 µM;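 active means inhibition above the campaign mean inhibition over all tested compounds plus 3 SD, cut at about 28% in these data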
Hep lipid drop – modulators of hepatic lipid droplet formation. inhibition, % at 6.5 µM. actives 0.4% (n = 240,000). AML12 mouse hepatocytes, oleate lipid droplets, BODIPY imaging;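 active means lipid droplet intensity inhibited by at least 50%, with more than 500 cells counted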
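Assay system: AML12 hepatocytes (mouse) / Also added: 100 µM oleic acid challenge / Times: overnight treatment with compound plus oleate / Detection: high-content imaging of BODIPY-stained droplets and DAPI nuclei / Evaluation: % inhibition of lipid droplet signal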
NRP1-CendR mod – modulators of CendR peptide binding to human neuropilin-1; inhibition, % at 25 µM; FAM-RPARPAR peptide binding to NRP-1, fluorescence polarization; actives 0.85% (n = 360,000); O14786;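 active means inhibition or corrected inhibition above about 18%, plus a signal ratio from 0.5 to 1.5, limit read from the data, passing the limit was not always enough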
Arrestin-AP2 inh – inhibitors of human beta-arrestin and AP2 interaction | FITC-arrestin peptide / GST-AP2 beads, flow cytometry; AP2 beta2 appendage carries R879A mutation | inhibition, % at 10 µM | actives 0.31% (n = 340,000) | AID 504490;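 active means inhibition above a set limit, near 3 SD of compounds lacking own fluorescence, cut at about 54% in these data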
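Test system: GST-tagged AP2 beta2-adaptin appendage (R879A) on 4 µm glutathione beads; also added: fluorescein-tagged arrestin peptide at 50 nM final; timing: 12 min plus 1 h, RT; signal: flow cytometry, FL1 (488/535 nm); read-out: percent drop in bead-associated FITC signal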
HTR2A ag – activates the mouse 5-HT2A serotonin receptor. CHO-K1 mHTR2A beta-arrestin complementation, luminescence; percent of 30 µM serotonin response. activation, % at 7.6 µM. actives 0.66% (n = 360,000). P35363. AID 624169;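 active means activation above a run cutoff, the mean activation of all tested compounds plus 3 SD, cut at about 14% in these data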
Of the large screens only hits and unclear results are named; the others gave an inactive call.

COc1cc(NS(=O)(=O)c2ccc(NC(=S)NC(=O)c3ccc(F)cc3)cc2)nc(OC)n1	none
CCc1ccc(N=C2NC(=O)/C(=C/c3cc(OC)c(O)c(OC)c3)S2)cc1	M18AAP inhibitor 28.0
CCOC(=O)N1CCN(S(=O)(=O)N2CCCC(C(=O)NCc3ccc(C)cc3)C2)CC1 (stereo not drawn)	none (no result: M18AAP inhibitor, Hep lipid drop, Arrestin-AP2 inh)
O=C(NCc1ccc(F)cc1)C1CCN(S(=O)(=O)c2ccc(Br)s2)CC1	NRP1-CendR mod 30
CC1=C(C(=O)N2CCOCC2)CC(CC(=O)NCCc2ccccn2)C(=O)N1Cc1ccccc1 (stereo not drawn)	NRP1-CendR mod 26 (no result: M18AAP inhibitor, Hep lipid drop, Arrestin-AP2 inh)
Cc1ccc(S(=O)(=O)N2CCC(=O)N(C(COCc3cccc(C)c3)C(C)C)CC2)cc1 (stereo not drawn)	NRP1-CendR mod 24
OCCNc1ncnc2ccc(Br)cc12	NRP1-CendR mod 44 (no result: Hep lipid drop)
Cc1ccc(O)c(C(=O)c2cnc3c(c2)COc2ccccc2-3)c1	NRP1-CendR mod 26.1
COc1ccc(C(=O)NCCN2CCN(C(=O)c3ccc(OC)c(OC)c3)CC2)cc1OC	none
O=C(O)c1nc(-c2ccccc2)c(C(=O)NC2CC2)[nH]1	none (no result: M18AAP inhibitor, Hep lipid drop, Arrestin-AP2 inh)
O=C(NCCc1ccccc1F)C1CC(=O)N(c2ccc3c(c2)OCCO3)C1 (stereo not drawn)	none (no result: M18AAP inhibitor, Hep lipid drop, Arrestin-AP2 inh)
NN(Cc1ccccc1)C(=S)Nc1ccc(Cl)c(Cl)c1	M18AAP inhibitor 29.8
Cn1c(=O)c(=O)n(C)c2cc(S(=O)(=O)N3CCN(Cc4ccc(F)cc4)CC3)ccc21	none (no result: M18AAP inhibitor, Hep lipid drop, NRP1-CendR mod, Arrestin-AP2 inh, HTR2A ag)
N#CC1=C(SCc2ccccc2)NC(=O)CC1c1ccc(O)cc1 (stereo not drawn)	M18AAP inhibitor 28.8
O=C(NCCc1ccncc1)Nc1ccc(Cl)cc1	none
CCCN(C(=O)c1cccc(S(=O)(=O)N2CCN(C)CC2)c1)c1c(N)n(Cc2ccccc2)c(=O)[nH]c1=O	none (no result: M18AAP inhibitor, Hep lipid drop)
CC(C)CCn1c(N2CCCC2)nc2c1c(=O)[nH]c(=O)n2C	NRP1-CendR mod 24 (no result: Hep lipid drop)
Cc1ccc(-c2csc(NC(=O)c3ccc(F)cc3)c2C(=O)O)cc1	none
CC(C)(C)C(=O)OCOP(=O)(COCCn1cnc2c(N)ncnc21)OCOC(=O)C(C)(C)C	none (no result: M18AAP inhibitor, Hep lipid drop, NRP1-CendR mod, Arrestin-AP2 inh, HTR2A ag)
CCCCCC(=O)N1C[C@H](O)[C@@H](n2cc(C3CC3)nn2)C[C@@H]1c1ccc(C)cc1	none (no result: M18AAP inhibitor, Hep lipid drop, Arrestin-AP2 inh)
O=[N+]([O-])c1cc2c(cc1C=Nc1ccccc1)OCO2	HTR2A ag 15.4 (no result: sPLA2-III inh, Hep lipid drop)
CC(=O)c1ccc(S(=O)(=O)Oc2ccc(-c3ccc(C(=O)O)cc3)cc2)cc1	NRP1-CendR mod 26
Cc1cccc(N2C(=O)c3ccc(C(=O)Nc4ccccn4)cc3C2=O)c1	none
CC(C)NS(=O)(=O)c1ccc2c(c1)oc(=O)n2C	NRP1-CendR mod 22
CCN1CCN(c2nc3c(c(=O)[nH]c(=O)n3C)n2Cc2ccccc2F)CC1	NRP1-CendR mod 30
CCCCn1c(N)c(N(CC(C)C)C(=O)CSc2nnc(C)n2-c2ccccc2)c(=O)[nH]c1=O	none (no result: M18AAP inhibitor, Hep lipid drop)
O=S(=O)(NNc1ncc(C(F)(F)F)cc1Cl)c1ccccc1	none (no result: M18AAP inhibitor, Hep lipid drop)
O=C(COC(=O)C1CC1)Nc1ccc(OC(F)F)cc1	NRP1-CendR mod 46.0
Cn1c(=O)oc2cc(S(=O)(=O)Nc3ccccc3)ccc21	none
COc1ccccc1OCC(=O)n1cc(C(=O)c2cc(Cl)cc(Cl)c2O)cn1	M18AAP inhibitor 33
CCOC(=O)N1CCC(Nc2ncnc3c2cnn3-c2ccc(C)cc2C)CC1	HTR2A ag 15
O=C(CN1C(=O)c2ccccc2S1(=O)=O)NCCSCc1c(F)cccc1Cl	NRP1-CendR mod 24
O=C(CSc1nc(Cc2ccccc2)nc2ccccc12)c1ccc2c(c1)OCCO2	HTR2A ag 19
CCCNC(=O)C[C@H]1CC[C@@H]2[C@H](COC[C@@H](O)CN2C(=O)c2ccccn2)O1	none (no result: M18AAP inhibitor, Hep lipid drop, Arrestin-AP2 inh)
O=C(O)c1ccccc1C(=O)NCc1cccnc1	none (no result: Hep lipid drop)
CCN(CC)S(=O)(=O)c1ccc(/C=C/C(=O)O)cc1	NRP1-CendR mod 33
CCN(CC)CCCN1C=C2C(=O)C(C)(OC(=O)CCc3ccccc3)C(=O)C=C2C=C1c1ccc(C#N)cc1 (stereo not drawn)	none (no result: sPLA2-III inh, M18AAP inhibitor)
COc1ccc(N(C)S(=O)(=O)c2cccc(C(=O)Nc3nnc(C)s3)c2)cc1	none (no result: M18AAP inhibitor, Hep lipid drop)
Cc1ccsc1C(=O)OCC(=O)NC1CCCC1	NRP1-CendR mod 21 (no result: M18AAP inhibitor, Hep lipid drop)
CCCS(=O)(=O)N1CCC(C(=O)NC2CCCC(C)C2C)CC1 (stereo not drawn)	NRP1-CendR mod 26
COCCCNC(=O)[C@@H](Cc1ccccc1)NC(=O)[C@H]1O[C@@H](n2ccc(=O)[nH]c2=O)[C@H](O)[C@@H]1O	none (no result: M18AAP inhibitor, Hep lipid drop, NRP1-CendR mod, Arrestin-AP2 inh, HTR2A ag)
COc1cc(C(=S)N2CCOCC2)cc(OC)c1OC(=O)c1ccc(F)cc1	M18AAP inhibitor 29.4
O=C(NC(=O)N1CCCCC1)c1ccccc1	NRP1-CendR mod 26
COc1cc(OC)c(C2CC(=O)N3CN(c4ccccc4C)CSC3=C2C#N)cc1OC (stereo not drawn)	M18AAP inhibitor 43 (no result: NRP1-CendR mod, Arrestin-AP2 inh, HTR2A ag)
O=C(NCc1cccnc1)NC1(c2ccccc2)CC1	HTR2A ag 20 (no result: Hep lipid drop)
COc1cc(OC)cc(C(=O)N[C@H](C(=O)OCC(=O)Nc2cccnc2Cl)C(C)C)c1	none (no result: M18AAP inhibitor, Hep lipid drop)
CC1(C)NC(=O)N(CC(O)CN2CCOCC2)C1=O (stereo not drawn)	none
Cc1c(-n2c(CN3C(=O)c4ccccc4C3=O)nc3ccccc3c2=O)c(=O)n(-c2ccccc2)n1C	NRP1-CendR mod 26 (no result: Hep lipid drop)
COc1ccc(CCNC(=O)COC(=O)/C=C/c2cc(OC)ccc2OC)cc1	none (no result: M18AAP inhibitor, Hep lipid drop)
O=C1CCCC2=C1C(c1ccc(O)c(O)c1)c1c(ccc3ncccc13)N2 (stereo not drawn)	M18AAP inhibitor 77
c1ccc(CCNc2ccc3c(c2)Cc2ccccc2-3)nc1	NRP1-CendR mod 28.8 (no result: M18AAP inhibitor, Hep lipid drop)
c1ccc(SCc2cn(C[C@H]3CC[C@@H]([C@@H]4CC[C@H](Cn5cc(CSc6ccccc6)nn5)O4)O3)nn2)cc1	NRP1-CendR mod 24
O=C(COc1ccccc1)NNc1nc2c(F)cc(F)cc2s1	none
COC(=O)CSC1=C(C#N)C(c2ccc(C)cc2)C2=C(CCCC2=O)N1 (stereo not drawn)	M18AAP inhibitor 29.6 (no result: Hep lipid drop)
Cc1cccc(C)c1NC(=O)CSc1nnc(-c2ccoc2C)n1CCc1ccccc1	NRP1-CendR mod 21.0
O=C(NCCOC(=O)c1ccccc1)c1ccccc1	NRP1-CendR mod 21.8 (no result: M18AAP inhibitor, Hep lipid drop)
Cc1cc(C)cc(NC2=NCC(=O)N2Cc2ccccc2)c1	NRP1-CendR mod 35
Cc1ccc(C)c(N2C(=O)c3ccc(C(=O)Nc4ccccn4)cc3C2=O)c1	NRP1-CendR mod 22 (no result: M18AAP inhibitor, Hep lipid drop, Arrestin-AP2 inh)
COCCN(Cc1ccc(OC)cc1)c1c(C)nc2ccc(C(=O)Nc3ccc(NC(C)=O)cc3)cn12	none (no result: M18AAP inhibitor, Hep lipid drop, Arrestin-AP2 inh)
